Ki and GI50 data for one molecule are collected here from ChEMBL document CHEMBL4813946, “Discovery of novel 4-azaaryl-N-phenylpyrimidin-2-amine derivatives as potent and selective FLT3 inhibitors for acute myeloid leukaemia with FLT3 mutations” (Eur J Med Chem, 2021).

The term Ki denotes a measure of affinity in units of concentration, obtained from inhibition or displacement. Higher therefore signals weaker binding. A word on the GI50: it is the concentration giving 50% growth inhibition.

Assay [1] addresses CDK7/Cyclin H/MNAT1 (Homo sapiens, UniProt P50613). The assay can be described thus: Inhibition of CDK7/cyclin H/MAT1 (unknown origin) using HYSPTSPSYSPTSPSYSPTSPSKKKK-O substrate incubated for 120 mins measured after 40 mins incubation under dark by ADP-glo based luminescence assay. Format: protein-complex assay. The essentials:
(§1)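 In-house ADP-Glo assay with 2 mM DMSO stocks. Kinases were CDK1/cyclin B at 1 nM, CDK2/cyclin E1 at 10 nM and CDK7/cyclin H/MAT1 at 40 nM. Substrate was histone 1 for CDK1 and CDK2, and a RNA pol II CTD peptide for CDK7. Compound at 8–10 concentrations, 1:3 serial, final DMSO 0.5%. Reactions ran 60–120 min at room temperature, then ADP-Glo reagent 40 min in the dark, then detection reagent 40 min, read by luminescence. Ki was derived from IC50 by Cheng-Prusoff.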
A general note: In ADP-Glo the light output rises with the ADP produced.

The subject of assay [2] is NB-4. The assay can be described thus: Antiproliferative activity against human NB-4 cells harboring wild type FLT3 assessed as reduction in cell viability after 72 hrs by resazurin assay. It is filed as functional. The procedure, abridged: (§2)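 Cells seeded and pre-incubated 24 h at 37 °C, 5% CO2, then given a five-fold dilution series of compound (from 10 mM DMSO stock) in medium, in triplicate. Resazurin added after 72 h exposure, 4 h in dark at 37 °C. Fluorescence read at 570/585 nm, normalised to DMSO vehicle. GI50 by non-linear regression; mean ± SD of at least two replicates.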
In general terms: Alamar Blue is a resazurin reagent that responds to reducing activity.

The target in assay [3] is Cyclin-dependent kinase 2/cyclin E1 (Homo sapiens, UniProt P24941). The assay can be described thus: Inhibition of CDK2/cyclin E (unknown origin) using histone 1 protein substrate incubated for 120 mins measured after 40 mins incubation under dark by ADP-glo based luminescence assay. It is filed as protein-complex assay. The procedure, abridged: as §1
In assay [4] the test system is Jurkat. In words: Antiproliferative activity against human Jurkat cells harboring FLT3 knockout gene assessed as reduction in cell viability after 72 hrs by resazurin assay. It is filed as functional. The essentials:
as §2

Assay [5] has as its system K562. The assay can be described thus: Antiproliferative activity against human K562 cells harboring FLT3 knockout gene assessed as reduction in cell viability after 72 hrs by resazurin assay. It is filed as functional. The essentials: as §2
Assay [6] can be described thus: Inhibition of FLT3 ITD-NPOS mutant (unknown origin) incubated for 120 mins by ADP-glo based luminescence assay. The arrangement: species or system Homo sapiens.
The nature of assay [7]: Inhibition of FLT3 Y591-V592insVDFREYEYD mutant (unknown origin) incubated for 120 mins by ADP-glo based luminescence assay. Also noted: species or system Homo sapiens.
Assay [8] deals with T1, Receptor-type tyrosine-protein kinase FLT3 (Homo sapiens, UniProt P36888).
T1 sequence (P36888 whole entry): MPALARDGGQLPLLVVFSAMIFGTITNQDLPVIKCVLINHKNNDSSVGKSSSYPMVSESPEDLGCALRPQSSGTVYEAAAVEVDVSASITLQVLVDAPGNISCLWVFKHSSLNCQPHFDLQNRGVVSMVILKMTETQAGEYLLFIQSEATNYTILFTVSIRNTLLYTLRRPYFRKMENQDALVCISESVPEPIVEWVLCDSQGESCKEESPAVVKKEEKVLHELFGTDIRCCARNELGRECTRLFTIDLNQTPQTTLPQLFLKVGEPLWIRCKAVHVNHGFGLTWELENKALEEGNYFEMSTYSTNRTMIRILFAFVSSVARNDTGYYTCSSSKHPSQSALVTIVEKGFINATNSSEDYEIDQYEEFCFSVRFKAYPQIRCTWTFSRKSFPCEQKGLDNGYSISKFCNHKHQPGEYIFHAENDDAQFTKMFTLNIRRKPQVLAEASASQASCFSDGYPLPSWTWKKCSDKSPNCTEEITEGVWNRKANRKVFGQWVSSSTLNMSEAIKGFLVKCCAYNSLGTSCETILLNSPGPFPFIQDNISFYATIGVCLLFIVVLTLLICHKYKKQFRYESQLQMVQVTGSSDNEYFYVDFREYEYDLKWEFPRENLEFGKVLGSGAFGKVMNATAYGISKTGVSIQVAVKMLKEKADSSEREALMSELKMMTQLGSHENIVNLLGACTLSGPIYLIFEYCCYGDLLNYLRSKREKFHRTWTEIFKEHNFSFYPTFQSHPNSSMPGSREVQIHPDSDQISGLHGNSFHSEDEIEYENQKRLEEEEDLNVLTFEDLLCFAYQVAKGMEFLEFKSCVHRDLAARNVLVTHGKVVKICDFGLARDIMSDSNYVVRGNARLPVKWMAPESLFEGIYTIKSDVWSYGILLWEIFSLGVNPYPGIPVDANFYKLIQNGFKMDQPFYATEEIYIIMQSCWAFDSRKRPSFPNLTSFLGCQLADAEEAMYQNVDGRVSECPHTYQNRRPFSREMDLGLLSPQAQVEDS
The assay can be described thus: Inhibition of wild type FLT3 (unknown origin) using Glu/Tyr peptide substrate incubated for 120 mins measured after 40 mins incubation under dark by ADP-glo based luminescence assay. The essentials:
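In-house ADP-Glo assay with poly(Glu,Tyr) 4:1 substrate in 40 mM Tris pH 7.5, 20 mM MgCl2, 50 µM DTT, 0.1 mg/mL BSA. Kinase at 20 nM. ADP-Glo reagent 40 min in the dark, detection reagent 30–40 min, then luminescence. Ki was derived from IC50 by Cheng-Prusoff.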

The target in assay [9] is Receptor-type tyrosine-protein kinase FLT3 (Homo sapiens, UniProt P36888, ITD). The assay can be described thus: Inhibition of FLT3 ITD mutant (unknown origin) using Glu/Tyr peptide substrate incubated for 80 mins measured after 40 mins incubation under dark by ADP-glo based luminescence assay.
Assay [10] addresses Receptor-type tyrosine-protein kinase FLT3 (Homo sapiens, UniProt P36888, D835Y). In words: Inhibition of FLT3 D835Y mutant (unknown origin) incubated for 120 mins by ADP-glo based luminescence assay.
The target of assay [11] is Receptor-type tyrosine-protein kinase FLT3 (Homo sapiens, UniProt P36888, F594-R595INSR). The assay can be described thus: Inhibition of FLT3 F594_R595insR mutant (unknown origin) incubated for 120 mins by ADP-glo based luminescence assay.
The test system of assay [12] is MV4-11. In words: Antiproliferative activity against human MV4-11 cells harboring FLT3-ITD mutant assessed as reduction in cell viability after 72 hrs by resazurin assay. It is filed as functional. The essentials: as §2
Assay [13] is described as follows: Antiproliferative activity against human MOLM-13 cells harboring FLT3-ITD mutant assessed as reduction in cell viability after 72 hrs by resazurin assay. It is filed as functional. To be noted: MOLM-13, 72 h. The procedure, abridged:
as §2

In assay [14] the target is Receptor-type tyrosine-protein kinase FLT3 (Homo sapiens, UniProt P36888, R595-E596INSEY). In words: Inhibition of FLT3 R595_E596insEY mutant (unknown origin) incubated for 120 mins by ADP-glo based luminescence assay.
Assay [15] relates to U-937. The assay can be described thus: Antiproliferative activity against human U-937 cells harboring wild type/low FLT3 assessed as reduction in cell viability after 72 hrs by resazurin assay. Format: functional. The essentials: as §2
In assay [16] the test system is MV4-11. The assay can be described thus: Antiproliferative activity against human MV4-11 cells incubated for 72 hrs by resazurin assay. Format: functional. The essentials:
as §2

The nature of assay [17]: Inhibition of FLT3 ITD-W51 mutant (unknown origin) incubated for 120 mins by ADP-glo based luminescence assay. The arrangement: species or system Homo sapiens.
Assay [18] concerns THP-1. In words: Antiproliferative activity against human THP-1 cells harboring wild type FLT3 assessed as reduction in cell viability after 72 hrs by resazurin assay. Format: functional. The essentials: as §2
Assay [19] deals with Cyclin-dependent kinase 1/cyclin B1 (Homo sapiens, UniProt P06493). The assay can be described thus: Inhibition of CDK1/cyclin B (unknown origin) using histone 1 protein substrate incubated for 120 mins measured after 40 mins incubation under dark by ADP-glo based luminescence assay. It is filed as protein-complex assay. The procedure, abridged:
as §1

CDK7/Cyclin H/MNAT1, sequence (P51946 whole entry): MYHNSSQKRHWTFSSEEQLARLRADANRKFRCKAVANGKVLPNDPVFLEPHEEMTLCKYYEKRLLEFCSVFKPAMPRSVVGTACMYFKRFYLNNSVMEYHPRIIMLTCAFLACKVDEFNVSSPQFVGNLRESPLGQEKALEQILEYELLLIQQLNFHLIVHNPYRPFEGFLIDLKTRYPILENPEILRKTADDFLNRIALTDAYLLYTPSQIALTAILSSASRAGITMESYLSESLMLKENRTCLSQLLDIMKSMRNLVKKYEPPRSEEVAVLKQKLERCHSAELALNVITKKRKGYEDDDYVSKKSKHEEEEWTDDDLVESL
CDK7/Cyclin H/MNAT1, sequence (P50613 whole entry): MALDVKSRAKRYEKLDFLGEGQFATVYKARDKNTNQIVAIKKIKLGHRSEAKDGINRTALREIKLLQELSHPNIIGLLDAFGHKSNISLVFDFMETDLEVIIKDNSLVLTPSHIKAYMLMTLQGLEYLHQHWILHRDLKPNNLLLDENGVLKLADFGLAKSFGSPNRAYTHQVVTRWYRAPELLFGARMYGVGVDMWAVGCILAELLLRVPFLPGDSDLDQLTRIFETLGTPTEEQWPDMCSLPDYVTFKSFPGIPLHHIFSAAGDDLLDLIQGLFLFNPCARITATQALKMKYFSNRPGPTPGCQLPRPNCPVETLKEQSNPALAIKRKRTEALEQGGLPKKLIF
CDK7/Cyclin H/MNAT1, sequence (P51948 whole entry, further chain): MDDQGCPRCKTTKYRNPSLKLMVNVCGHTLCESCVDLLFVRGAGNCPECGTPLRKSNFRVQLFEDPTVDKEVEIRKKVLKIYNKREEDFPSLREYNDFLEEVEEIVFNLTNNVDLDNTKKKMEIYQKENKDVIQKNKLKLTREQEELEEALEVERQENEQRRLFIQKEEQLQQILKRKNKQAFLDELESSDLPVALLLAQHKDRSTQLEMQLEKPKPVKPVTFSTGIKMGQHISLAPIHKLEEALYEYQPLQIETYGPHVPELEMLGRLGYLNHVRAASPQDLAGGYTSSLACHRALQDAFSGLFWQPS
Cyclin-dependent kinase 1/cyclin B1, sequence (P06493 whole entry): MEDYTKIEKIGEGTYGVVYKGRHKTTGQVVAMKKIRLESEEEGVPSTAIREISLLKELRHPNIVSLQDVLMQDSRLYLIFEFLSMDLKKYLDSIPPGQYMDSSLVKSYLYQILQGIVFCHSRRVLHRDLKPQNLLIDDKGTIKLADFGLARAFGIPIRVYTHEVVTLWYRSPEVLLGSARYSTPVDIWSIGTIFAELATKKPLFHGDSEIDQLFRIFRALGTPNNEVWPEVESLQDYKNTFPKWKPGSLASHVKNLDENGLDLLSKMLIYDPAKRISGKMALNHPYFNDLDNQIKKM
Cyclin-dependent kinase 1/cyclin B1, sequence (P14635 whole entry, further chain): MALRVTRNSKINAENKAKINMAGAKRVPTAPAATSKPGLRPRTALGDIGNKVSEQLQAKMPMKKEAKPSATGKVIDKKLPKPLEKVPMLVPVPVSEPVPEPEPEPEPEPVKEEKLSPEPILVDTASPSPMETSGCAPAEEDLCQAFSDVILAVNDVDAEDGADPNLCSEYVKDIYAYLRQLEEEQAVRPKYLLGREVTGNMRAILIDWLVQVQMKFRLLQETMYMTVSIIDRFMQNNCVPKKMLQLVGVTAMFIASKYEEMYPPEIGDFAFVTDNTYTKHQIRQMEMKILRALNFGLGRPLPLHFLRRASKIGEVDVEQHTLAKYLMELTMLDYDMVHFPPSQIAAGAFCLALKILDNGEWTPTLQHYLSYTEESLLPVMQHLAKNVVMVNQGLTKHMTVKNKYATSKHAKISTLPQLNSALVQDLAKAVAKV

Regarding `CC(=O)N1CCN(c2ccc(Nc3ncc(C#N)c(-c4n[nH]c5ccccc45)n3)cc2)CC1`, the Ki in assay [1] is over 5000 nM; in [3] it was over 5000 nM; in [6], under 0.3 nM; in assay [7], under 0.3 nM; in assay [8], 21 nM; in [9], 0.2 nM. The Ki in assay [10] is under 0.3 nM; in assay [11], under 0.3 nM; in assay [14], under 0.3 nM; in assay [17], under 0.3 nM; in [19] it was 1650 nM. The 50% growth inhibitory concentration (GI50) was 126 nM in [2]; over 10000 nM in assay [4]; 185 nM in assay [5]; 17 nM in assay [12]; 0.4 nM in assay [13]; over 10000 nM in [15]. Besides, the GI50 in assay [16] came out at 17 nM; in [18], 3040 nM.
